Calls of active or inactive are those of the source. No cut-off for these calls is given here.
Legend:
Aurora kinase B [1] = target: T1, Aurora kinase B (Homo sapiens, UniProt Q96GD4); assay: Inhibition of recombinant full length human N-terminal GST-tagged Aurora B expressed in baculovirus infected Sf9 cells at 1 uM using myelin basic protein as substrate after 60 mins by ADP-Glo luminescence assay relative to control
How it was run: (§1)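 Purified active Aurora A or Aurora B with myelin basic protein substrate and 10 µM ATP; compounds dissolved in DMSO and tested at a single concentration (10 µM screen, or 1 µM). Reaction 60 min at room temperature, then ADP-Glo reagent 30 min and detection reagent 30 min; luminescence read. Inhibition expressed relative to 10 µM staurosporine.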

Aurora kinase B [2] = target: T1, Aurora kinase B; assay: Inhibition of recombinant full length human N-terminal GST-tagged Aurora B expressed in baculovirus infected Sf9 cells using myelin basic protein as substrate after 60 mins by ADP-Glo luminescence assay
How it was run: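 ADP-Glo assay with purified active Aurora B, myelin basic protein substrate, 10 µM ATP, 60 min kinase reaction at room temperature followed by luminescence detection. IC50 determined for compounds exceeding 50% inhibition relative to staurosporine, calculated by curve fitting.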

[3] = target: T2, Aurora kinase A (Homo sapiens) (UniProt O14965); assay: Inhibition of recombinant full length human N-terminal GST-tagged Aurora A expressed in baculovirus infected Sf9 cells at 1 uM using myelin basic protein as substrate after 60 mins by ADP-Glo luminescence assay relative to control; how it was run: as §1
T2 sequence (whole entry): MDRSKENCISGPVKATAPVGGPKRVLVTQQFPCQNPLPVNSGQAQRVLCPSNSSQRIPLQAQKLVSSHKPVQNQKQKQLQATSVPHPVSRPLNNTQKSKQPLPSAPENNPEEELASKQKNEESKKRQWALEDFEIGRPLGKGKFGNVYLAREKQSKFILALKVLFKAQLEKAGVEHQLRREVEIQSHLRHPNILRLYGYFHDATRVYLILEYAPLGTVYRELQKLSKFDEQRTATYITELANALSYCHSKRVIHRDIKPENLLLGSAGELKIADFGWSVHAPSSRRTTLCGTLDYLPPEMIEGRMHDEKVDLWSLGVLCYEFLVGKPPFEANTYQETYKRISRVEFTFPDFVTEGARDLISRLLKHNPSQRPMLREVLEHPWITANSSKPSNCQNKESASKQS

[4] = target: T2, Aurora kinase A (Homo sapiens); assay: Inhibition of recombinant full length human N-terminal GST-tagged Aurora A expressed in baculovirus infected Sf9 cells at 10 uM using myelin basic protein as substrate after 60 mins by ADP-Glo luminescence assay relative to control; how it was run: as §1
Aurora kinase B [5] = target: T1, Aurora kinase B; assay: Inhibition of recombinant full length human N-terminal GST-tagged Aurora B expressed in baculovirus infected Sf9 cells at 10 uM using myelin basic protein as substrate after 60 mins by ADP-Glo luminescence assay relative to control; how it was run: as §1
HeLa [6] = assay: Cell cycle arrest in human HeLa cells assessed as accumulation at G2/M phase at 50 uM after 24 hrs by propidium iodide staining based flow cytometry (reference value: 12 %); format: functional
How it was run: (§2)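 HeLa cells seeded the day before and exposed to inhibitor (10 or 50 µM) or DMSO for 24 h, harvested non-enzymatically, fixed in cold 70% EtOH at 4 °C for 2 h, stained with PI/Triton X-100 solution containing RNase A (25 °C, 20 min, dark). Cell cycle distribution was measured by flow cytometry, and the G2/M percentage was compared with DMSO.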

Aurora kinase B [7] = target: T1, Aurora kinase B; assay: Inhibition of Aurora B in human HeLa cells assessed as reduction in histone H3 phosphorylation at Ser10 residue after 1 hr by Western blot analysis; format: cell-based
How it was run: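 HeLa cells synchronized in mitosis by a 16 h Monastrol block, then released into Monastrol-free medium containing inhibitor at graded concentrations; Hesperadin 5 µM and DMSO as references. Cells harvested 1 h after release, lysed in RIPA with protease/phosphatase inhibitors, 20 µg protein resolved on 8~15% SDS-PAGE. Immunoblotted for phospho-H3S10, total histone H3, α-tubulin and Aurora B.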

HeLa [8] = assay: Cell cycle arrest in human HeLa cells assessed as increase in accumulation at G2/M phase at 50 uM after 24 hrs by propidium iodide staining based flow cytometry relative to control; format: functional; how it was run: as §2

T1 sequence (Q96GD4 whole entry): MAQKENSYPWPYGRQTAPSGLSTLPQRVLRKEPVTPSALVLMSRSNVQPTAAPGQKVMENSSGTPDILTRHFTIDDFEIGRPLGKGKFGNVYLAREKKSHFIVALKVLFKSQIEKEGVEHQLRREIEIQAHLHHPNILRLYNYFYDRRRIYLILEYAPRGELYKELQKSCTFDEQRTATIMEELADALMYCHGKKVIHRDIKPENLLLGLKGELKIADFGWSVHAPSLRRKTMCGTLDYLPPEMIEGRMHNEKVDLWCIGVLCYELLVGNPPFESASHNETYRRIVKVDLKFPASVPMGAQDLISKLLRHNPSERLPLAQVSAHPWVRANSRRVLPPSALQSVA

Row | inhibition (Aurora kinase B [1]) [%] | IC50 (Aurora kinase B [2]) [nM] | inhibition [3] | inhibition [4] | inhibition (Aurora kinase B [5]) | Compound | further results
1 | 37 | 3100 | inactive | – | – | O=C(Nc1ccccc1)Nc1cccc(CNc2nc3ccc(OCCN4CCOCC4)cc3s2)c1 | –
2 | – | – | – | inactive | 24% | O=C(Nc1cccc(CNc2nc3ccc(OCCN4CCOCC4)cc3s2)c1)c1ccccc1 | –
3 | – | – | – | – | 46% | O=C(Nc1ccc(Cl)c(Cl)c1)n1ccc(CNc2nc3ccc(OCCN4CCOCC4)cc3s2)n1 | –
4 | – | 700 | – | inactive | 85% | COc1ccc(C(=O)Nc2ccc(CNc3nc4ccc(OCCN5CCOCC5)cc4s3)cc2)cc1 | –
5 | 67 | 460 | inactive | – | – | O=C(Nc1ccc(CNc2nc3ccc(OCCN4CCOCC4)cc3s2)cc1)Nc1cccc(Cl)c1 | –
6 | 91 | 270 | inactive | – | – | O=C(Nc1ccccc1)Nc1ccc(CNc2nc3ccc(OCCN4CCOCC4)cc3s2)cc1 | –
7 | 100 | 120 | inactive | – | – | O=C(Nc1ccc(Cl)cc1)Nc1ccc(CNc2nc3ccc(OCCN4CCOCC4)cc3s2)cc1 | Activity (HeLa [6]): 17%; inhibition (Aurora kinase B [7]): Dose-dependent effect
8 | – | 3000 | – | inactive | 59% | O=C(Nc1ccc(CNc2nc3ccc(OCCN4CCOCC4)cc3s2)cc1)c1ccc(Cl)cc1 | –
9 | 5 | 2300 | inactive | – | – | O=C(Nc1ccc(Cl)cc1)Nc1ccc(CNc2nc3ccc(OCCN4CCCCC4)cc3s2)cc1 | –
10 | 31 | 1200 | inactive | – | – | O=C(Nc1ccc(Cl)cc1)Nc1cccc(CNc2nc3ccc(OCCN4CCOCC4)cc3s2)c1 | –
11 | – | – | – | inactive | 28% | O=S(=O)(Nc1ccc(CNc2nc3ccc(OCCN4CCOCC4)cc3s2)cc1)c1ccc(Cl)cc1 | –
12 | 65 | 320 | inactive | – | – | CN(C)CCOc1ccc2nc(NCc3ccc(NC(=O)Nc4ccc(Cl)cc4)cc3)sc2c1 | –
13 | 94 | 110 | 3% | – | – | S=C(Nc1ccc(Cl)cc1)Nc1ccc(CNc2nc3ccc(OCCN4CCOCC4)cc3s2)cc1 | –
14 | – | – | – | inactive | 17% | O=C(Nc1cccc(CNc2nc3ccc(OCCN4CCOCC4)cc3s2)c1)c1ccc([N+](=O)[O-])cc1 | –
15 | 77 | 270 | 2% | – | – | O=C(Nc1ccc(CNc2nc3ccc(OCCN4CCOCC4)cc3s2)cc1)Nc1ccc(Cl)c(Cl)c1 | –
16 | – | – | – | inactive | 30% | O=S(=O)(Nc1ccc(CNc2nc3ccc(OCCN4CCOCC4)cc3s2)cc1)c1ccc(F)cc1 | –

Row | inhibition (Aurora kinase B [1]) [%] | IC50 (Aurora kinase B [2]) [nM] | inhibition [3] | inhibition [4] | inhibition (Aurora kinase B [5]) | Compound | further results
17 | 83 | 90 | 9% | – | – | O=C(Nc1ccc(Br)cc1)Nc1ccc(CNc2nc3ccc(OCCN4CCOCC4)cc3s2)cc1 | inhibition (Aurora kinase B [7]): Dose-dependent effect; fold change (FC) (HeLa [8]): >2
18 | – | 6200 | – | inactive | 42% | O=C(Nc1cccc(CNc2nc3ccc(OCCN4CCOCC4)cc3s2)c1)c1ccc(Cl)cc1 | –
19 | – | – | – | – | 12% | O=C(Nc1ccccc1)n1ccc(CNc2nc3ccc(OCCN4CCOCC4)cc3s2)n1 | –
20 | – | – | – | inactive | 25% | O=C(Nc1ccc(CNc2nc3ccc(OCCN4CCOCC4)cc3s2)cc1)c1ccccc1 | –
21 | – | – | – | – | 31% | O=C(Nc1ccc(Cl)cc1)n1ccc(CNc2nc3ccc(OCCN4CCOCC4)cc3s2)n1 | –
22 | – | – | – | inactive | 30% | O=C(Nc1cccc(CNc2nc3ccc(OCCN4CCOCC4)cc3s2)c1)c1cccc(Cl)c1 | –
23 | – | – | – | – | 31% | O=C(Nc1ccc(Br)cc1)n1ccc(CNc2nc3ccc(OCCN4CCOCC4)cc3s2)n1 | –
24 | – | 1400 | – | inactive | 91% | O=C(Nc1ccc(CNc2nc3ccc(OCCN4CCOCC4)cc3s2)cc1)c1cccc(Cl)c1 | –
25 | – | 9000 | – | inactive | 56% | O=C(Nc1cccc(CNc2nc3ccc(OCCN4CCOCC4)cc3s2)c1)c1ccc(F)cc1 | –
26 | – | – | – | inactive | 16% | O=S(=O)(Nc1ccc(CNc2nc3ccc(OCCN4CCOCC4)cc3s2)cc1)c1ccccc1 | –
27 | 33 | 1000 | inactive | – | – | O=C(Nc1cccc(Cl)c1)Nc1cccc(CNc2nc3ccc(OCCN4CCOCC4)cc3s2)c1 | –
28 | 79 | 250 | inactive | – | – | COc1ccc(NC(=O)Nc2ccc(CNc3nc4ccc(OCCN5CCOCC5)cc4s3)cc2)cc1 | –
29 | 44 | 700 | inactive | – | – | O=C(Nc1ccc(F)cc1)Nc1ccc(CNc2nc3ccc(OCCN4CCOCC4)cc3s2)cc1 | –
30 | – | – | – | – | 5% | O=C(Nc1ccc(F)cc1)n1ccc(CNc2nc3ccc(OCCN4CCOCC4)cc3s2)n1 | –
31 | 72 | 360 | inactive | – | – | COc1ccc(NC(=S)Nc2ccc(CNc3nc4ccc(OCCN5CCOCC5)cc4s3)cc2)cc1 | –
32 | – | – | – | inactive | inactive | O=C(Nc1ccccc1CNc1nc2ccc(OCCN3CCOCC3)cc2s1)c1ccccc1 | –
